Source: PubChem BioAssay (several laboratories)
PKA-R1A act: activators of PKA-R1A holoenzyme, primary screen, biochemical, fluorescence polarization, Cy5-IP20, bovine R1A, mouse PKAc | PKA-R1A dissociation; scaled: DMSO 0%, 113 µM cGMP 100% | activation, % at 11.4 µM | 340,000 compounds, 0.083% hits | AID 504707, 2011;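 active means percent activation above the mean of all tested compounds plus 3 SD, cut at about 19% in these data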;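 further: higher means more PKAc released from R1A so a rise in polarization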
APJ antagonist: antagonists of human apelin receptor APJ, primary screen, CHO-K1 cells, beta-arrestin complementation, luminescence; P35414; inhibition, % at 20 µM; 330,000 compounds, 0.32% hits; AID 2521, 2010;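 active means inhibition above about 40% at 20 µM, limit read from the data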;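 further: cells challenged with 10 nM apelin-13 agonist together with compound; plate controls were apelin-13 plus DMSO wells for no effect and DMSO wells lacking apelin-13 for full effect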
Target sequence (P35414 whole entry, looked up): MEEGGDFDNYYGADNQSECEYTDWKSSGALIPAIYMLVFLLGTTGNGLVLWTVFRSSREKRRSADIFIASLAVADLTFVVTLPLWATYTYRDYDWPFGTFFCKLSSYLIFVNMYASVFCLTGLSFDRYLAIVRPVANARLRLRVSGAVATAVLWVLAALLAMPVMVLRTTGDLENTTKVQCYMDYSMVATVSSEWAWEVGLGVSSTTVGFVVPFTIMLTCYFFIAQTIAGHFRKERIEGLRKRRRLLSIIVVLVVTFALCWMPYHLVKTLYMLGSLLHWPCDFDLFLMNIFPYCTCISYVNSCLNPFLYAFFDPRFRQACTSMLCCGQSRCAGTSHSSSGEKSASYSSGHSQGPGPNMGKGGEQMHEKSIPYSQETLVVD
CCR6 antagonist: CCR6 receptor antagonists, primary screen, cell-based, CHO-K1, luminescence, beta-arrestin, uHTS. C-C chemokine receptor type 6 (Homo sapiens), P51684. CHO-K1 CCR6 PathHunter beta-arrestin, CCL20-stimulated. inhibition, % at 20 µM. 340,000 compounds, 0.49% hits. AID 493098, 2011;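 active means compounds whose inhibition of the agonist-driven luminescence signal at 20 µM reaches about 50%, limit read from the data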;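 further: cells stimulated with CCL20 at 14 nM final; plate controls were DMSO with CCL20 for no effect and DMSO without agonist for full effect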
CXCR6 inh: CXCR6 receptor inhibitors, primary screen, cell-based, beta-arrestin, luminescence, CHO-K1 PathHunter, 1536-well; C-X-C chemokine receptor type 6 (Homo sapiens), O00574; inhibition, % at 20 µM; 360,000 compounds, 0.36% hits; in the data active means inhibition above about 34%, passing the limit was not always enough;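 further: antagonist mode with CXCL16 agonist at 10 nM final; 0% = 10 nM CXCL16 with DMSO and 100% = unstimulated wells without agonist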
APJ agonist: agonists of human apelin receptor APJ, primary screen, CHO-K1 cells, PathHunter beta-arrestin, luminescence | 330,000 compounds, 0.11% hits | AID 2520, 2010 | 0% DMSO wells, 100% apelin | P35414 | activation, % at 20 µM;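 active means activation more than six SD over the plate average, tested at 20 µM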;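 further: 0% = DMSO alone and 100% = apelin-13 at 10 nM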
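Material: CHO-K1 APJ beta-arrestin complementation cell line; Input: cell density 1000 per well; Incubation: compound stimulation 90 min at 25 °C, detection 60 min; Signal: luminescence from split beta-galactosidase complementation, Galacton Star/Emerald II substrate; Controls: DMSO-only wells as negative, 10 nM Apelin-13 as positive control.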
PKA-R2B activ: activators of PKA-R2B holoenzyme, primary screen, biochemical, fluorescence polarization, Cy5-IP20, human. 340,000 compounds, 0.079% hits. PKA-R2B holoenzyme dissociation; R2B truncated from residue 108, S112A mutant; 0% DMSO only, 100% 113 µM cGMP. cAMP-dependent protein kinase catalytic subunit beta (Homo sapiens) + cAMP-dependent …. activation, % at 11.4 µM. AID 504700, 2011;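 active means activation above a cutoff set at the mean over all compounds plus 3 SD, cut at about 18% in these data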;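 further: higher means more holoenzyme dissociation and a rise in polarization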
R1A FP artifact: FP signal interference without PKA proteins, confirmation, artefact control for PKA-R1A activator project, biochemical, fluorescence polarization, triplicate. activation, % at 11.4 µM. shares compounds with PKA-R1A act. Cy5-IP20 peptide alone, fluorescence polarization artifact counterscreen. 280 compounds, 7% hits;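 active means mean activation over triplicate runs exceeds the adjusted cutoff derived for the parent primary screen, cut at about 19% in these data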;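 further: no PKA protein present so any polarization rise reflects compound interference; 0% = tracer peptide mix alone and 100% = mix with added PKA catalytic subunit; higher means stronger polarization artifact and likely false positive in parent screen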
PKA-R1A act conf: activators of PKA-R1A holoenzyme, confirmation, biochemical, fluorescence polarization, Cy5-IP20, triplicate; PKA-R1A holoenzyme dissociation; 280 compounds, 9% hits; activation, % at 11.4 µM; AID 504800, 2011; shares compounds with PKA-R1A act;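 active means mean activation over replicate wells exceeds the adjusted hit threshold taken from the earlier primary screen, cut at about 20% in these data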;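 further: 0% = holoenzyme mix with DMSO only and 100% = cGMP-activated control wells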
Target sequence (P00514 whole entry, looked up): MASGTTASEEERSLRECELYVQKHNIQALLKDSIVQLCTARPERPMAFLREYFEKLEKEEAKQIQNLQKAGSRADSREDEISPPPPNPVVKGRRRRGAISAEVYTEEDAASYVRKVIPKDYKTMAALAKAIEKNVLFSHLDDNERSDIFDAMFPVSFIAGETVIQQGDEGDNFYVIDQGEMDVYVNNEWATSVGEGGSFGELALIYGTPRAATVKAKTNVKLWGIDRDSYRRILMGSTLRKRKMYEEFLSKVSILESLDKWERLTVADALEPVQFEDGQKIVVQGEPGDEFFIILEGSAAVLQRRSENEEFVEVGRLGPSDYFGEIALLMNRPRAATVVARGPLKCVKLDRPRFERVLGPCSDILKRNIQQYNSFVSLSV
CXCR6 antag conf: CXCR6 receptor antagonists, confirmation, cell-based, single concentration, beta-arrestin, luminescence; shares compounds with CXCR6 inh; CHO-K1 CXCR6 PathHunter beta-arrestin; inhibition, % at 20 µM; 700 compounds, 65% hits; AID 602409, 2012;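 active means mean inhibition over four retests above 40%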;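 further: receptor stimulated with 10 nM CXCL16 agonist; beta-galactosidase fragment complementation upon beta-arrestin recruitment to receptor; plate controls were CXCL16 plus DMSO for no effect and DMSO without CXCL16 for full effect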
* hit, by the source's call; / = not tested or not shown. Rows were chosen to be rich in hits. Some 0.88% of all compounds tested hit in one or more screens of this group.

SMILES | PKA-R1A act | APJ antagonist | CCR6 antagonist | CXCR6 inh | APJ agonist | PKA-R2B activ | CXCR6 antag conf | others
CCCS(=O)(=O)NC(=O)C1(C)CCN(C(=O)c2ccc(OC)cc2)C1 (stereo not given) | / | / | / | 3 | / | / | /
Nc1[nH]c(C(=O)c2ccccc2)c(-c2ccc(Cl)cc2Cl)c1C(=O)NCCc1c[nH]c2ccccc12 | / | / | / | 4 | / | / | /
CN(C)c1ccc(-c2nn3c(C4CCCCC4)nnc3s2)cc1 | -2 | -1 | -6 | 10 | -1 | -14 | /
COc1ccc(OC)c(C2C(C(=O)c3ccco3)=C(O)C(=O)N2CCN2CCOCC2)c1 (stereo not given) | 19* | 0 | / | 5 | -5 | 2 | / | R1A FP artifact=2;PKA-R1A act conf=3
CCn1nccc1C(=O)Nc1nc2ccccc2n1CCN1CCCCC1 | -1 | 18 | 54* | 64* | 1 | -8 | 48*
Cc1cnc(C(=O)Nc2cccc3cccnc23)cn1 | -5 | / | 56* | 51* | / | -14 | 40
CC1CCN(c2nc3c(N)ncnc3n2[C@@H]2O[C@H](CO)[C@@H](O)[C@H]2O)CC1 | 6 | 9 | -12 | -2 | 1 | 4 | /
O=C(Cc1ccccc1)N1CCC(c2nc3ccccc3[nH]2)CC1 | -8 | -11 | 0 | 40* | -2 | -5 | 6
CC(=O)Oc1c(Cl)cc(Cl)cc1/C=C/c1ccc2ccccc2n1 | -19 | -12 | -36 | -19 | -3 | -3 | /
O=C(CSc1ncccn1)Nc1cc(Cl)ccc1[N+](=O)[O-] | 8 | -51 | -20 | -20 | 4 | -2 | /
CCCn1c(Nc2nc3ccccc3n2C)nc2ccccc21 | 2 | 8 | 84* | 70* | 2 | 1 | 5
CC1=CCC[C@@H]2[C@]3(CC/C(=C/CO)CO)CO[C@@]2(C1)[C@@H](O)C[C@H]3C | / | / | / | 2 | / | / | /
COc1ccc(CN2C[C@@H](CO)O[C@@H](n3cnc4c(NCCN(C)C)ncnc43)C2)cc1 | / | / | / | 11 | / | / | /
Cc1sc(Cc2nc(O)cs2)nc1-c1ccccc1 | / | 45* | 33 | 52* | -9 | / | 38
Cc1ccc(C)c(C(=O)COC(=O)CNS(=O)(=O)c2ccccc2)c1 | -6 | -2 | 4 | 1 | -3 | 8 | /
COc1ccc(C)cc1NC(=O)CSc1nnc(CC(=O)Nc2cccc(C(F)(F)F)c2)n1C | 23* | 8 | -15 | -5 | -2 | -5 | / | R1A FP artifact=5;PKA-R1A act conf=-1
COc1ccc(Nc2cc(NCCCO)c([N+](=O)[O-])c3nonc23)cc1 | 1 | 20 | 21 | 12 | -3 | -8 | /
O=c1ccc2ccccc2c2ccccc12 | / | / | / | 31* | / | / | 31
COc1cc(/C=C/c2ccc3c(Br)cc(Br)c(O)c3n2)ccc1O | 7 | / | 68* | 42* | / | 4 | 51*
CC[C@H](C)[C@@H](NC(=O)O[C@@H]1C(=O)c2cc(OC)ccc2O[C@H]1c1ccc(OC)c(Br)c1)C(=O)OC | 1 | 3 | 9 | 1 | 9 | 1 | /
Cc1nnc(N2CCCC(C(=O)NCc3ccc(OC(C)C)cc3)C2)c2nn(-c3ccccc3)c(C)c12 (stereo not given) | -9 | -24 | 2 | 9 | 2 | 7 | /
C[C@@]12C(C[C@H](O)[C@@]34C[C@@H](CCC13)[C@@H](CO)C4=O)[C@](C)(C(=O)O)CC[C@@H]2O (stereo not given in full) | / | / | / | -6 | / | / | /
Cc1cccc(N=Cc2cc(Br)cc(Cl)c2O)c1 | 7 | -11 | 28 | 54* | -1 | 9 | 38
O=C(Cc1ccc(NC(=O)C2CCCN(C(=O)C3CCCCC3)C2)cc1)Nc1cccc(C(=O)N2CCCC2)c1 (stereo not given) | 3 | / | 1 | 91* | / | -1 | 19
Cc1ccc(F)cc1CNC(=O)C1CCC(=O)N(C2CC2)C1 (stereo not given) | -2 | -2 | -1 | 38* | -6 | -5 | -5
SMILES | PKA-R1A act | APJ antagonist | CCR6 antagonist | CXCR6 inh | APJ agonist | PKA-R2B activ | CXCR6 antag conf | others
CCN(CC)S(=O)(=O)c1cccc(N=Nc2sc(N)nc2C)c1 | 1 | 19 | 22 | 3 | -3 | -4 | /
Cc1ccc(NC(=O)c2cc(N3C(=O)C=CC3=O)ccc2N2CCOCC2)cc1 | 1 | / | / | 89* | / | -1 | 28
CCc1cccc2c(C(=O)C(F)(F)F)cn(CC(=O)NCC3CCCO3)c12 (stereo not given) | -9 | 6 | 13 | 46* | -5 | 9 | 2
COc1cc2cc(CCCOC(=O)c3cccc(Br)c3)oc(=O)c2cc1OC | -3 | -2 | 14 | 1 | -1 | -8 | /
CCOc1ccccc1NC(=O)c1nc(S(=O)(=O)Cc2ccccc2)ncc1Cl | -2 | 18 | 51* | 56* | -9 | -8 | 53*
Cc1ccc(NC(=O)CSc2nc3ccccc3c(=O)n2CC2CCCO2)cc1 (stereo not given) | 19* | 7 | 14 | 5 | -2 | 3 | / | R1A FP artifact=-4;PKA-R1A act conf=3
O=C1O[C@@H](c2ccccc2)C[C@@H](O)C(=O)CCCCc2ccccc21 | / | / | / | 0 | / | / | /
CC(C)OC(=O)CSc1nnc(-c2ccncc2)n1N | -4 | 4 | 7 | 3 | 5 | -11 | /
C[C@@H]1CC2=C(C(=O)OC(C)(C)O2)[C@H](c2ccc(Cl)cc2)O1 | / | / | / | 1 | / | / | /
O=C(Nc1nc(-c2ccccc2)c(-c2ccccc2)o1)c1ccc(F)cc1 | -11 | 16 | / | 41* | -4 | -4 | 27
COc1ccc(/C=N/Nc2ccc(C(=O)O)cc2)c(OC)c1OC | 7 | -9 | 2 | -8 | 1 | 4 | /
CCN1CCN(C(c2ccccc2)c2nnnn2C(C)(C)C)CC1 (stereo not given) | / | / | / | 5 | / | / | /
O=C1NC[C@@H](CCCCN2CCN(CC3CCCCC3)C(=O)C2=O)N(CCC2CCCCC2)C1=O | / | / | / | 0 | / | / | /
CCOc1ccc(CNc2ccc(N3CCN(Cc4ccccc4)CC3)cc2)cc1 | -3 | -21 | 15 | 102* | 8 | -2 | 11
